Results: ChEMBL document CHEMBL1144927, “Discovery of a novel and highly potent noncompetitive AMPA receptor antagonist” (2003)

Experiments:
[1] = Anticonvulsant activity against audiogenic seizures in DBA/2 mice 30 min after intraperitoneal administration (tonic phase); assay type: functional; settings: Mus musculus, ip, 0.5 h
Method in brief: (§1)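 DBA/2 mice, genetically susceptible to sound-induced seizures (8-12 g, 22-25 days old, either sex), were dosed ip in groups of 10 with vehicle or each dose. Dosing solution was freshly prepared in 50% DMSO/50% sterile 0.9% saline. Mice received auditory stimulation 30 min later and were scored for latency and incidence of seizure phases. ED50 per phase was fitted by Litchfield-Wilcoxon, with 95% confidence limits.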

[2] = Anticonvulsant activity against audiogenic seizures in DBA/2 mice 30 min after intraperitoneal administration (clonic phase); assay type: functional; settings: Mus musculus, ip, 0.5 h; method in brief: as §1

Compound	ED50 [1]	ED50 [2]
CC(=O)N1N=C(c2ccc(N)cc2)c2cc3c(cc2C[C@H]1C)OCO3 [TALAMPANEL]	9.7 µmol/kg	13.4 µmol/kg
COc1cc2c(cc1OC)C(c1ccc(Br)cc1)N(C(C)=O)CC2 (stereo not given)	16.5 µmol/kg	43.1 µmol/kg
COc1cc2c(cc1OC)C(c1ccc([N+](=O)[O-])cc1)N(C(C)=O)CC2 (stereo not given)	> 100 µmol/kg	> 100 µmol/kg
COc1cc2c(cc1OC)C(c1ccc(Cl)cc1)N(C(C)=O)CC2 (stereo not given)	2.4 µmol/kg	4.2 µmol/kg
COc1cc2c(cc1OC)C(c1ccc(F)cc1)N(C(C)=O)CC2 (stereo not given)	18 µmol/kg	36.8 µmol/kg
COc1cc2c(cc1OC)C(c1ccccc1)N(C(C)=O)CC2 (stereo not given)	37.7 µmol/kg	53.5 µmol/kg
COc1cc2c(cc1OC)C(c1ccc(N)cc1)N(C(C)=O)CC2 (stereo not given)	21.1 µmol/kg	32.1 µmol/kg
COc1cc2c(cc1OC)C(c1ccc(N)cc1)=NNC(=O)C2	–	15 µmol/kg
